# From PubChem BioAssay
# MrgX1 antag: antagonists of human MrgX1 receptor; hit rate 1.3% among 310,000; B-score at 10 µM; MRGX1-HEK293 calcium flux, Fluo-4, BAM8-22 antagonism; active compounds read low; Q96LB2;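 active = calcium-response B-score plate-corrected more than 3 library SD below zero, starting fluorescence within 5 deviations, no agonist response on first addition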;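 note: peak minus trough fluorescence over baseline after final BAM8-22 challenge near maximal dose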
# Target sequence (Q96LB2 whole entry, looked up): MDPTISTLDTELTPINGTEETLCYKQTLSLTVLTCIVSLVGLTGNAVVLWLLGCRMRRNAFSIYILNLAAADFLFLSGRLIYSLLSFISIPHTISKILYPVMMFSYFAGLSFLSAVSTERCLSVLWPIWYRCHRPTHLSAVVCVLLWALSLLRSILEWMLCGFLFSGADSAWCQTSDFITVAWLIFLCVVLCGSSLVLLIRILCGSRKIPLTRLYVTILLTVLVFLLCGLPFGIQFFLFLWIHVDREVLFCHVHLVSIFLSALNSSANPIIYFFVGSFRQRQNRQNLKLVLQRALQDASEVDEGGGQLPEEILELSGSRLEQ
# MrgX1 PAM: human MrgX1 positive allosteric modulation, primary screen | Q96LB2 | MrgX1-HEK293, Fluo-4 calcium flux, FDSS; active compounds read high | B-score at 10 µM | hit rate 0.63% among 310,000;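 active = plate-corrected calcium response at least 3 library SD above typical, normal starting fluorescence, not activating the receptor alone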;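 note: compound read alongside a low EC10 to EC30 dose of BAM8-22 agonist; peak minus trough fluorescence over baseline measured at the second addition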
# RGS4 act: RGS4 potentiation or activation; AID 463111; hit rate 0.92% among 310,000; B-score at 10 µM; HEK293 M3R/inducible RGS4, carbachol calcium flux Fluo4; active compounds read low;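 active = B-score of the integrated calcium signal more than 4 SD below the library mean, with starting fluorescence not abnormally high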;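 note: negative B-score means reduced calcium response which marks RGS4 activation or potentiation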
#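 Material: Inducible-RGS4 HEK293 cells carrying M3 receptor; also added: carbachol at ECmax as muscarinic agonist stimulus; incubation: compound preincubation 20 min at room temperature before agonist; signal: Fluo4-AM (2 µM) calcium-flux fluorescence, kinetic read; measure: integrated calcium ratio converted to B score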
# MrgX1 agonist: activates human MrgX1 receptor signaling | Q96LB2 | MrgX1-HEK293 cells, Fluo-4 calcium fluorescence, agonist mode; active compounds read high | B-score at 10 µM | hit rate 0.44% among 310,000 | AID 588627;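 active = calcium response B-score plate-corrected fluorescence ratio at least 3 library SD, with starting fluorescence B-score inside 5 SD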
#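 Material: HEK293 cells stably expressing human MrgX1 receptor | Quantity: 15,000 cells per well | Times: Cells plated overnight, dye loaded 0.5 h 37 °C, 0.5 h room temperature | Measured by: Kinetic Fluo-4 NW fluorescence of intracellular calcium | Control set: Positive and negative controls per plate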
# RGS4 inh: inhibitors of human RGS4; P49798; HEK293 M3R/RGS4 inducible, Fluo-4 calcium flux; active compounds read high; triggered by carbachol at its EC20; B-score at 10 µM; hit rate 0.45% among 310,000; AID 463165;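 active = B-score, a plate-corrected calcium signal, over three deviations above library mean, with baseline fluorescence within five deviations of library mean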;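 note: RGS4 expression induced by doxycycline in cells with stable M3 receptor; B-score is computed from the integrated fluorescence ratio over baseline after carbachol; higher B-score means a larger calcium signal and so more RGS4 inhibition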
# Target sequence (P49798 whole entry, looked up): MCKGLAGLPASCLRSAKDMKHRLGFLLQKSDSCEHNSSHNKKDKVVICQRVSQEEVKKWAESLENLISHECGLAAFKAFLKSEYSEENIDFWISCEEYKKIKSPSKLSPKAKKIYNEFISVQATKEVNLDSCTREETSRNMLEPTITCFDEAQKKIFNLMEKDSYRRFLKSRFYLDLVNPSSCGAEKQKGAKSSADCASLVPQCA
# MrgX1 allo conf: reconfirmed allosteric activator of human MrgX1 receptor; activation (ratio percentage), % at 10 µM; hit rate 13% among 1,200; shares compounds with MrgX1 PAM; MrgX1-HEK293, Fluo-4 calcium fluorescence, FDSS;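 active = ratio at least 3 SD above the weak peptide control, stable starting fluorescence, no direct agonism earlier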;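 note: compound followed by low BAM8-22 agonist challenge near EC20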
# HEK293 Ca flux: activity in parental HEK293 cells lacking MrgX1 | hit rate 2% among 4,000 | shares compounds with MrgX1 antag | Fluo-4 calcium fluorescence, FDSS | fluorescence ratio F(max-min)/F0 at 10 µM | AID 624111;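 active = duplicate-averaged calcium fluorescence ratio at least three times the standard deviation of buffer wells, a nonspecific response in parental cells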
# HEK293 Ca counter: activity in parental HEK293 cells without MrgX1. parental HEK293 calcium flux, Fluo-4 fluorescence ratio; active compounds read high. fluorescence ratio F(max-min)/F0 at 10 µM. hit rate 0.4% among 4,000. shares compounds with MrgX1 antag. AID 624114;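 active = calcium fluorescence ratio, averaged over duplicates, at least 3 SD of the buffer-well ratio, meaning a nonspecific response in receptor-free cells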;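 note: untransfected parental HEK293 lacking MrgX1 used as counterscreen for MrgX1 allosteric activators; fluorescence change taken during the second addition on a kinetic imager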
# HEK293 Ca cntr2: MrgX1 activator counter-screen hit in parental HEK293 cells | shares compounds with MrgX1 antag | Fluo-4 calcium fluorescence (FDSS); active compounds read high | fluorescence ratio F(max-min)/F0 at 10 µM | hit rate 8.7% among 4,000 | AID 624115;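 active = calcium fluorescence ratio at least three times the spread of buffer wells, meaning a non-specific response in parental cells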
# Hits are given with their value; n = inactive; x = not tested or not shown. Rows were chosen to be rich in hits. Some 3.5% of all compounds tested hit in one or more screens of this group.
SMILES,MrgX1 antag,MrgX1 PAM,RGS4 act,MrgX1 agonist,RGS4 inh,MrgX1 allo conf,HEK293 Ca flux,HEK293 Ca counter,HEK293 Ca cntr2
COc1ccc(C2=CC(c3c(C)nn(-c4ccccc4)c3Cl)n3nnnc3N2)cc1OC (centres undefined),n,7,x,n,x,n,n,n,n
CCOC(=O)C1CCCN(S(=O)(=O)c2cc3[nH]c(=O)c(=O)[nH]c3cc2C)C1 (centres undefined),n,n,n,n,n,x,x,x,x
O=C(NCc1ccccc1F)C1CCCN1C(=O)Nc1ccccc1 (centres undefined),n,n,n,n,n,x,x,x,x
NC(=O)CSc1nc(C23CC4CC(CC(C4)C2)C3)nc2ccccc12,n,17,n,n,n,14%,n,n,n
Cc1c(Cl)cccc1NC(=O)CC1NCCNC1=O (centres undefined),n,13,n,n,n,n,n,n,n
Cc1cccc(C(=O)OC(C)C(=O)NC(=O)NC2CCCCC2)c1O (centres undefined),n,n,n,n,n,x,x,x,x
O=C(COc1ccccc1)NC1CCN(Cc2ccccc2)CC1,n,n,n,n,n,x,x,x,x
O=C(N/N=C/c1c[nH]c2ccccc12)c1ccc2c(c1)OCCO2,n,n,n,n,n,x,x,x,x
CC(C)CNc1ncnc2c1cnn2Cc1ccccc1Cl,n,10,n,n,n,n,n,n,n
Cc1ccc(CN2CCNC(=O)C2CC(=O)NCc2cc(C)n(C)n2)cc1 (centres undefined),n,n,n,n,n,x,x,x,x
CC(C)c1ccc(-c2csc3ncnc(N4CCN(C)CC4)c23)cc1,n,7.3,n,n,n,n,n,n,n
CCc1ccc(NC(=O)C2CC=CCC2C(=O)O)cc1 (centres undefined),n,n,n,n,n,x,x,x,x
Cc1cc(C)n(-c2ccc(C(=O)NC3CCCCC3)cc2)n1,n,9.8,n,n,n,n,n,n,n
CCOC(=O)C1CCCN(C(=O)c2cc3cc(F)ccc3[nH]2)C1 (centres undefined),n,7.92,n,n,n,n,n,n,n
CN1CCN(CCCC(=O)c2ccc(F)cc2)CC1,n,n,n,n,n,x,x,x,x
Cc1ccc2oc(C(=O)Nc3nonc3C)c(C)c2c1,n,n,n,n,n,x,x,x,x
COC(=O)c1[nH]c2ccc(C)cc2c1NC(=O)CN1CCN(c2ccccc2)CC1,n,n,n,n,n,x,x,x,x
OCc1c[nH]c(=S)n1CCOc1cccc(C(F)(F)F)c1,n,n,n,n,n,x,x,x,x
Cc1ccc2c(CN(C)Cc3cccc(Cl)c3)cc(=O)oc2c1C,n,n,n,n,n,x,x,x,x
CCN1C(=O)[C@H]2[C@@H](c3ccc(OC)cc3)N3C(=O)CN(CCOC)C(=O)[C@@]3(C)[C@H]2C1=O,n,n,n,n,n,x,x,x,x
CC1CC(C)CN(C(=O)COC(=O)CNC(=O)C23CC4CC(CC(C4)C2)C3)C1 (centres undefined),n,n,n,n,n,x,x,x,x
Cc1ccccc1CC1(CO)CCCN(C(=O)c2ccc(F)cc2)C1 (centres undefined),n,10.4,n,n,n,n,n,n,n
CS(=O)(=O)C1=NSC2=NC(=O)/C(=C\c3ccc(OS(=O)(=O)c4ccccc4)cc3)C(=N)N21,n,30,n,n,n,25%,n,n,n
O=C(COc1ccc(Br)cc1Cl)c1ccc[nH]1,n,9.68,n,n,n,n,n,n,n
COc1ccc(N=C2SCC(=O)N2Cc2ccccc2)cc1,n,11,n,n,n,n,n,n,n
SMILES,MrgX1 antag,MrgX1 PAM,RGS4 act,MrgX1 agonist,RGS4 inh,MrgX1 allo conf,HEK293 Ca flux,HEK293 Ca counter,HEK293 Ca cntr2
CCOc1ccc(NC(=O)NC(=O)N(C(C)C)S(C)(=O)=O)cc1,n,10,n,n,n,n,n,n,n
CCSc1nc2c(c(=O)[nH]1)C(c1cccnc1)C(C(=O)OC)=C(C)N2 (centres undefined),n,8.5,n,n,n,n,n,n,n
Cc1ccccc1Cn1cc(S(=O)(=O)c2ccc(C(C)C)cc2)c(=O)c2cc3c(cc21)OCO3,n,n,n,n,n,x,x,x,x
Cc1ncc(CO)c2c1Oc1nc(-c3ccccc3)nc(SCC(=O)N3CCOCC3)c1C2,n,n,n,n,n,x,x,x,x
COc1ccc(C)cc1NC(=O)C(C)N(c1ccc(C)cc1)S(C)(=O)=O (centres undefined),n,7.58,n,n,n,n,n,n,n
Cc1cc(CN2CCC(n3nccc3NC(=O)c3ccccc3C)CC2)n[nH]1,n,n,n,n,n,x,x,x,x
COc1cccc(CNc2ccc(F)c(Cl)c2)c1O,n,26.5,n,n,n,13.0%,n,n,n
COCCn1c(=O)[nH]c(=O)c2c1nc(-c1ccc(-c3ccc(Cl)cc3[N+](=O)[O-])o1)n2Cc1ccccc1,n,n,n,n,n,x,x,x,x
Cc1ccccc1OCCNc1cc(N2CCN(CCO)CC2)ccc1[N+](=O)[O-],n,n,n,n,n,x,x,x,x
COc1ccc(CN(C)C(=O)Cc2ccc(OC)c(S(=O)(=O)N3CCOCC3)c2)cc1,n,n,n,n,n,x,x,x,x
CCOc1ccc(Br)cc1S(=O)(=O)NCCN1CCCC1,n,n,n,n,n,x,x,x,x
COc1cccc(CNc2cnc3ccccc3c2)c1O,n,7.06,n,n,n,n,n,n,n
O=C(OCC(O)CO)c1ccccc1Nc1ccnc2cc(Cl)ccc12 (centres undefined),n,n,x,n,x,x,x,x,x
COCc1cc(=O)[nH]c(/N=C(\N)Nc2ccccc2C)n1,n,20.6,n,n,n,n,n,n,n
CCS(=O)(=O)c1nn2c(N)c(/C=C3/C=CC(=O)C(OC)=C3)c(=O)nc2s1,n,28,n,n,n,n,n,n,63
Cc1ncc(CO)c2c1Oc1nc(-c3ccccc3F)nc(SCC(=O)N(C)c3ccccc3)c1C2,n,n,n,n,n,x,x,x,x
Cn1nc(C(F)(F)F)c(-c2ccc(Br)cc2)c1NC(=O)c1cccnc1,n,n,n,n,n,x,x,x,x
CCCNC(=O)CN1CCC(c2nc3ccccc3[nH]2)CC1,n,11.6,n,n,n,n,n,n,n
O=c1ncc(F)c[nH]1,n,n,n,n,n,x,x,x,x
COc1ccc(N2CCN(CC(O)COCc3ccccc3)CC2)cc1 (centres undefined),n,7.67,n,n,n,n,n,n,n
COc1ccc(OCC(=O)N2CCN(S(=O)(=O)c3ccc(Cl)cc3)CC2)cc1,n,14.3,n,n,n,n,n,n,n
CCC(=O)N1c2ccccc2NC2=C(C(=O)CC(C)(C)C2)C1c1cccnc1 (centres undefined),n,n,n,n,n,x,x,x,x
CN(Cc1ccc(N(C)C)cc1)C(=O)c1cc2ccccc2o1,n,12,n,n,n,8.2%,n,n,n
